According to ChEMBL document CHEMBL5303300, “EUbOPEN Chemogenomics Library - Multiplex” (2023):
Several values for one entry are separate records, joined by “and”; a condition that tells them apart may be missing. Identical values can stand only once.

System: HEK-293T
Experiment: Multiplex assay against HEK293T
Assay type: toxicity, cell-based
Details: human, number of replicates 2
In short: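 Live cells carried four stains from seeding: Hoechst33342, BioTracker Green Microtubule Cytoskeleton Dye, MitoTracker Red and Annexin V Alexa Fluor 680. They were imaged on a CQ1 microscope at 37°C and 5% CO2 after compound addition. Using CellPathfinder machine-learning gating, cells were split into Hoechst high-intensity objects or normal cells, normal cells into healthy, pyknosed or fragmented nuclei, and pyknosed cells into mitotic or apoptotic; tubulin, mitochondrial-mass and membrane-permeability phenotypes are per cents of healthy-nucleus cells.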

[1] = 12 h, 1 µM, compound concentration 1 uM
[2] = 12 h, 10 µM, compound concentration 10 uM
[3] = 24 h, 1 µM, compound concentration 1 uM
[4] = 24 h, 10 µM, compound concentration 10 uM
[5] = 48 h, 1 µM, compound concentration 1 uM
[6] = 48 h, 10 µM, compound concentration 10 uM

CN[C@@H]1CC[C@@H](c2ccc(Cl)c(Cl)c2)c2ccccc21.Cl
Population Apoptotic (%) [1]: 46% and 42%
Population Fragmented Nuclei (%) [1]: 2% and 3%
Population Healthy Nuclei (%) [1]: 84%
Population Hoechst High Intensity Objects (%) [1]: 8% and 7%
Population Membrane Permeable-Phenotype (%) [1]: 3%
Population Mitochondria Different-Phenotype (%) [1]: 21% and 16%
Population Mitotic Cells (%) [1]: 53% and 57%
Population Normal (%) [1]: 91% and 92%
Population Pyknosed Nuclei (%) [1]: 12% and 11%
Population Tubulin-Different-Phenotype (%) [1]: 68% and 66%
Population Apoptotic (%) [2]: 57% and 46%
Population Fragmented Nuclei (%) [2]: 3% and 1%
Population Healthy Nuclei (%) [2]: 81% and 80%
Population Hoechst High Intensity Objects (%) [2]: 6%
Population Membrane Permeable-Phenotype (%) [2]: 1% and 3%
Population Mitochondria Different-Phenotype (%) [2]: 48% and 54%
Population Mitotic Cells (%) [2]: 42% and 53%
Population Normal (%) [2]: 93%
Population Pyknosed Nuclei (%) [2]: 15% and 17%
Population Tubulin-Different-Phenotype (%) [2]: 96%
Population Apoptotic (%) [3]: 41% and 38%
Population Fragmented Nuclei (%) [3]: 3% and 4%
Population Healthy Nuclei (%) [3]: 88%
Population Hoechst High Intensity Objects (%) [3]: 8%
Population Membrane Permeable-Phenotype (%) [3]: 3% and 2%
Population Mitochondria Different-Phenotype (%) [3]: 10%
Population Mitotic Cells (%) [3]: 58% and 61%
Population Normal (%) [3]: 91%
Population Pyknosed Nuclei (%) [3]: 8% and 7%
Population Tubulin-Different-Phenotype (%) [3]: 42% and 45%
Population Apoptotic (%) [4]: 66% and 59%
Population Fragmented Nuclei (%) [4]: 4% and 2%
Population Healthy Nuclei (%) [4]: 78% and 81%
Population Hoechst High Intensity Objects (%) [4]: 7% and 11%
Population Membrane Permeable-Phenotype (%) [4]: 2%
Population Mitochondria Different-Phenotype (%) [4]: 63% and 59%
Population Mitotic Cells (%) [4]: 33% and 40%
Population Normal (%) [4]: 92% and 88%
Population Pyknosed Nuclei (%) [4]: 16% and 15%
Population Tubulin-Different-Phenotype (%) [4]: 94%
Population Apoptotic (%) [5]: 14% and 15%
Population Fragmented Nuclei (%) [5]: 11% and 10%
Population Healthy Nuclei (%) [5]: 84% and 86%
Population Hoechst High Intensity Objects (%) [5]: 10% and 9%
Population Membrane Permeable-Phenotype (%) [5]: 4%
Population Mitochondria Different-Phenotype (%) [5]: 1%
Population Mitotic Cells (%) [5]: 85% and 84%
Population Normal (%) [5]: 89% and 90%
Population Pyknosed Nuclei (%) [5]: 3%
Population Tubulin-Different-Phenotype (%) [5]: 18% and 23%
Population Apoptotic (%) [6]: 58% and 75%
Population Fragmented Nuclei (%) [6]: 5%
Population Healthy Nuclei (%) [6]: 84% and 83%
Population Hoechst High Intensity Objects (%) [6]: 8% and 13%
Population Membrane Permeable-Phenotype (%) [6]: 2% and 3%
Population Mitochondria Different-Phenotype (%) [6]: 29% and 34%
Population Mitotic Cells (%) [6]: 41% and 24%
Population Normal (%) [6]: 91% and 86%
Population Pyknosed Nuclei (%) [6]: 9% and 11%
Population Tubulin-Different-Phenotype (%) [6]: 76% and 87%

CCn1c(-c2nonc2N)nc2cncc(C(=O)N3CC[C@H](N)C3)c21.Cl
Population Apoptotic (%) [1]: 31% and 33%
Population Fragmented Nuclei (%) [1]: 2%
Population Healthy Nuclei (%) [1]: 81% and 83%
Population Hoechst High Intensity Objects (%) [1]: 7% and 5%
Population Membrane Permeable-Phenotype (%) [1]: 4% and 1%
Population Mitochondria Different-Phenotype (%) [1]: 10% and 8%
Population Mitotic Cells (%) [1]: 68% and 66%
Population Normal (%) [1]: 92% and 94%
Population Pyknosed Nuclei (%) [1]: 16% and 14%
Population Tubulin-Different-Phenotype (%) [1]: 33% and 38%
Total Cell Count [1]: 694 and 685
Population Apoptotic (%) [2]: 21% and 43%
Population Fragmented Nuclei (%) [2]: 2%
Population Healthy Nuclei (%) [2]: 84% and 78%
Population Hoechst High Intensity Objects (%) [2]: 5% and 4%
Population Membrane Permeable-Phenotype (%) [2]: 1% and 0%
Population Mitochondria Different-Phenotype (%) [2]: 12% and 15%
Population Mitotic Cells (%) [2]: 78% and 56%
Population Normal (%) [2]: 94% and 95%
Population Pyknosed Nuclei (%) [2]: 13% and 19%
Population Tubulin-Different-Phenotype (%) [2]: 38% and 31%
Total Cell Count [2]: 716 and 454
Population Apoptotic (%) [3]: 46% and 37%
Population Fragmented Nuclei (%) [3]: 3%
Population Healthy Nuclei (%) [3]: 84% and 86%
Population Hoechst High Intensity Objects (%) [3]: 6% and 5%
Population Membrane Permeable-Phenotype (%) [3]: 2%
Population Mitochondria Different-Phenotype (%) [3]: 2% and 3%
Population Mitotic Cells (%) [3]: 53% and 62%
Population Normal (%) [3]: 93% and 94%
Population Pyknosed Nuclei (%) [3]: 11% and 9%
Population Tubulin-Different-Phenotype (%) [3]: 12% and 20%
Total Cell Count [3]: 994 and 875
Population Apoptotic (%) [4]: 30% and 53%
Population Fragmented Nuclei (%) [4]: 2% and 1%
Population Healthy Nuclei (%) [4]: 86% and 79%
Population Hoechst High Intensity Objects (%) [4]: 8% and 7%
Population Membrane Permeable-Phenotype (%) [4]: 1%
Population Mitochondria Different-Phenotype (%) [4]: 12% and 16%
Population Mitotic Cells (%) [4]: 69% and 46%
Population Normal (%) [4]: 91% and 92%
Population Pyknosed Nuclei (%) [4]: 10% and 18%
Population Tubulin-Different-Phenotype (%) [4]: 36% and 34%
Total Cell Count [4]: 751 and 447
Population Apoptotic (%) [5]: 9% and 19%
Population Fragmented Nuclei (%) [5]: 9% and 8%
Population Healthy Nuclei (%) [5]: 86% and 87%
Population Hoechst High Intensity Objects (%) [5]: 10% and 9%
Population Membrane Permeable-Phenotype (%) [5]: 3%
Population Mitochondria Different-Phenotype (%) [5]: 0%
Population Mitotic Cells (%) [5]: 90% and 80%
Population Normal (%) [5]: 89% and 90%
Population Pyknosed Nuclei (%) [5]: 3% and 4%
Population Tubulin-Different-Phenotype (%) [5]: 11% and 10%
Total Cell Count [5]: 1942 and 1388
Population Apoptotic (%) [6]: 51% and 57%
Population Fragmented Nuclei (%) [6]: 7% and 3%
Population Healthy Nuclei (%) [6]: 87% and 84%
Population Hoechst High Intensity Objects (%) [6]: 11%
Population Membrane Permeable-Phenotype (%) [6]: 2% and 1%
Population Mitochondria Different-Phenotype (%) [6]: 4% and 7%
Population Mitotic Cells (%) [6]: 48% and 42%
Population Normal (%) [6]: 88%
Population Pyknosed Nuclei (%) [6]: 5% and 12%
Population Tubulin-Different-Phenotype (%) [6]: 28% and 30%
Total Cell Count [6]: 917 and 468
